Results on 96 compounds are retold here after ChEMBL document CHEMBL4513216, “Probing the Open Global Health Chemical Diversity Library for Multistage-Active Starting Points for Next-Generation Antimalarials” (ACS Infect Dis, 2020).

A short description of this data set: Toxicity liver stage against HepG2, at 10uM. Type of data set: cell-based. The note with it: human, HepG2-A16-CD81EGFP cells; read-out: INHIBITION
Also noted: test concentration 10 uM, cell line HepG2-A16-CD81EGFP. The procedure, abridged:
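Uninfected HepG2-A16-CD81EGFP cells, 3 × 10^3 per well, 1536-well, plated on prespotted compound at 10 μM final, parasite-free screening media added to match infected plates; puromycin 10 μM positive, DMSO 0.5% negative; run in parallel with 48 h PbLuc assay at 37 °C, 5% CO2; viability by CellTiter-Glo luminescence, normalized to controls.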
As for `Cc1cnn(CC2CCCN2C(=O)c2cccc(S(C)(=O)=O)c2)c1` (stereo unspecified), the cytotoxicity at 10 µM is -10.3%.

With `Cc1cccc(CN2C[C@@H]3CN(C(=O)c4ccnnc4)C[C@@H]3C2=O)c1`, the cytotoxicity at 10 µM is -6.89%.

For the compound `O=C([C@@H]1C[C@@H]2CCN(C3CCOCC3)C[C@@H]2O1)N1CCCC1`, the cytotoxicity at 10 µM was determined as 6.81%.

In the case of `Cc1ccc2c(c1)C(NC1CC1)CC21CCNCC1` (stereo unspecified), the cytotoxicity at 10 µM is -98%.

`Cc1cc2nc(SCC(=O)N3CCCCC3)n(C)c(=O)c2[nH]1`: the cytotoxicity at 10 µM turned out to be 5.56%.

As for `Cc1nnc([C@@]23CCO[C@@H]2CCN(S(=O)(=O)c2cccnc2)C3)o1`, the cytotoxicity at 10 µM is -103%.

Regarding `CC(NC(=O)NCCCn1cncn1)c1ccncc1` (stereo unspecified), the cytotoxicity at 10 µM is -15.9%.

In the case of `COc1ccccc1C(=O)NS(=O)(=O)c1cncc(Br)c1`, the cytotoxicity at 10 µM was -6.05%.

For `O=C(O)[C@@H]1CN(C(=O)NCC2CCCCC2)C[C@H]1c1ccccn1`, the cytotoxicity at 10 µM came out at 7.15%.

For `O=c1cc(Cn2ccnc2)nc2n1CCCN(Cc1ccco1)C2`, the cytotoxicity at 10 µM worked out at 7.77%.

Consider `Cc1cnn(CC2CCCCN2C(=O)c2ccnc(N(C)C)c2)c1` (stereo unspecified), for which the cytotoxicity at 10 µM was 3.3%.

For the compound `COc1ccc(-c2nc3c([nH]2)CCNC3C(=O)O)c2ccccc12` (stereo unspecified), the cytotoxicity at 10 µM came to 8.63%.

Turning to `CC(C)CC(=O)NS(=O)(=O)c1ccc(C#N)cc1C(F)(F)F`, the cytotoxicity at 10 µM is -8.64%.

Turning to `CCOc1ccccc1OC1CCN(C(=O)c2ccc(=O)[nH]n2)CC1`, the cytotoxicity at 10 µM was -8.7%.

For the compound `Cn1cc(CN2CCCC3(CCN(Cc4cccnc4)C3=O)C2)cn1` (stereo unspecified), the cytotoxicity at 10 µM was -3.99%.

For `Cc1nc(C)c2c(n1)CCN(C(=O)CC1CC1)CC2`, the cytotoxicity at 10 µM came out at 2.34%.

With `O=C(NCc1ccon1)N1CCC(n2ccc(C(F)(F)F)n2)CC1`, the cytotoxicity at 10 µM is -0.0817%.

As to `CC(C)(C)C(=O)N1CCC(n2nc(-c3ccco3)ccc2=O)CC1`, the cytotoxicity at 10 µM was -15.4%.

Turning to `CCC1CCC(NCCN2CCOCC2)CC1` (stereo unspecified), the cytotoxicity at 10 µM amounted to 3.62%.

Take `COc1cc(CN(C)C(=O)NCC(=O)NC(C)C)ccc1SC`: the cytotoxicity at 10 µM is -15.5%.

Regarding `CC(Cn1cccn1)n1cnc2cccc(F)c2c1=O` (stereo unspecified), the cytotoxicity at 10 µM is -0.288%.

With `O=C(O)[C@]12CCCN(Cc3ccncc3)C[C@H]1CN(c1ncccn1)C2`, the cytotoxicity at 10 µM worked out at 2.59%.

For `COC[C@H]1CNC(=O)[C@@H]2CCN(Cc3cccc(C)n3)CC[C@H]12`, the cytotoxicity at 10 µM turned out to be 16.7%.

On to `O=C(c1ccccn1)N1CCC(Nc2cccnn2)CC1`, for which the cytotoxicity at 10 µM is -0.121%.

As for `CCc1nc(C)c(C(=O)N[C@@H]2c3ccccc3C[C@@H]2O)o1`, the cytotoxicity at 10 µM came to 4.57%.

With `Cc1cc(C)c2[nH]c(C)c(CC(=O)N(C)CCN(C)C)c2c1`, the cytotoxicity at 10 µM turned out to be 2.49%.

Consider `COCC(=O)NC(C)Cc1cccc(Br)c1` (stereo unspecified), for which the cytotoxicity at 10 µM was -8.21%.

As to `Cc1cc(CN(C)C(=O)c2cc(COc3ccccc3)[nH]n2)n[nH]1`, the cytotoxicity at 10 µM turned out to be 5.76%.

As to `COc1ccccc1C(C)(C)NC(=O)c1cc(NC(C)=O)ccc1F`, the cytotoxicity at 10 µM is -137%.

`Cn1cccc1C(=O)N1CCc2ncnc(N3CCOCC3)c2CC1`: the cytotoxicity at 10 µM was -74.3%.

Take `O=C(Cc1ccc(CO)cc1)N1CCN(c2ccccc2Cl)C(=O)C1`: the cytotoxicity at 10 µM worked out at 6.39%.

With `CCN(CC)CCn1cnc(-c2ccccc2)c1-c1ncc[nH]1`, the cytotoxicity at 10 µM came to 4.03%.

`COC(=O)CC(NC(=O)c1cccc(CS(C)(=O)=O)c1)c1cccs1` (stereo unspecified): the cytotoxicity at 10 µM is -44.8%.

For `NC(=O)C(Cc1ccccc1)NS(=O)(=O)Cc1ccccc1Cl` (stereo unspecified), the cytotoxicity at 10 µM was determined as 7.56%.

Take `Nc1nc(N)c2c(n1)OC1(CCN(C(=O)CC3CCCNC3)CC1)C2` (stereo unspecified): the cytotoxicity at 10 µM worked out at 5.03%.

`CCc1cnc(N)nc1NC(C)c1cnn(C)c1` (stereo unspecified): the cytotoxicity at 10 µM is -0.333%.

For the compound `COc1ccc(C[C@H]2CN(Cc3ccoc3)CC[C@H]2OC)cc1`, the cytotoxicity at 10 µM was 8.44%.

Turning to `Cc1cc(Cl)ccc1NCc1cnn(C2CCS(=O)(=O)C2)c1` (stereo unspecified), the cytotoxicity at 10 µM was 6.51%.

As for `COc1ccc2c(c1)nc1n2[C@@H](CNCc2ccccc2)COC1`, the cytotoxicity at 10 µM is -0.201%.

Turning to `NCC1CN(c2nc(-c3ccccc3)nc3c2CCNCC3)CCO1` (stereo unspecified), the cytotoxicity at 10 µM was -14.9%.

`Cc1ccccc1CN1CCC(NCC2CNc3ccnn3C2)CC1` (stereo unspecified): the cytotoxicity at 10 µM was 0.0194%.

Take `Cc1nc(NC2CC(C)(C)NC(C)(C)C2)c2c(n1)c(C)nn2C`: the cytotoxicity at 10 µM is -11.5%.

In the case of `COc1cccc(-c2nc(C)c(C(=O)N[C@@H](CCSC)C(=O)O)s2)c1`, the cytotoxicity at 10 µM was -1.64%.

As to `COC(=O)CCC(=O)NCc1cccnc1N1CCc2ccccc2C1`, the cytotoxicity at 10 µM was -8.09%.

In the case of `CCCc1noc(C(C)N2CCN(c3ccc(C#N)cn3)CC2)n1` (stereo unspecified), the cytotoxicity at 10 µM was -0.487%.

For `COc1ccc(C(=O)N(CCC#N)Cc2ccccn2)cc1`, the cytotoxicity at 10 µM turned out to be 13.1%.

As for `CCc1noc(CCC(=O)N[C@@H]2CC[C@@H](n3ccnc3)[C@@H]2O)n1`, the cytotoxicity at 10 µM is -15.5%.

Take `Cc1ccc(CN2CCN(Cc3ccncc3)CC2=O)cc1`: the cytotoxicity at 10 µM is -5.64%.

For the compound `CNC(=O)CCNC(=O)CCc1c(C)nc2cc(O)nn2c1C`, the cytotoxicity at 10 µM is -2.7%.

As for `CS(=O)(=O)NC1CCN(CCc2ccccc2)CC1`, the cytotoxicity at 10 µM is -1.76%.

Consider `CC(=O)Nc1nc(C(=O)N2CCCC(n3nc(C)cc3C)C2)cs1` (stereo unspecified), for which the cytotoxicity at 10 µM is 0.74%.

Take `Cc1nc(CN2CCCC2c2c(C)nn(C)c2Cl)no1` (stereo unspecified): the cytotoxicity at 10 µM is 1.85%.

In the case of `Cn1cnc(S(=O)(=O)N2C[C@H]3CN(Cc4cccnc4)C[C@H]3C2)c1`, the cytotoxicity at 10 µM amounted to 8.46%.

For `CC(Cn1ccnc1)NC(=O)C1(c2ccc(F)cc2)CC1` (stereo unspecified), the cytotoxicity at 10 µM was -9.62%.

Turning to `COCC(=O)N1CCC(=O)N(C2CCCC2)Cc2cc(F)ccc21`, the cytotoxicity at 10 µM is -3.3%.

As for `N#Cc1cc(NC(=O)c2cc[nH]n2)ccc1N1CCC(O)CC1`, the cytotoxicity at 10 µM was -0.758%.

`Cn1ccnc1CN1C[C@H]2CN(S(=O)(=O)c3ccccc3)CCN2C1=O`: the cytotoxicity at 10 µM came to 8.36%.

In the case of `CC(C)c1nn(C)c(N(C)C)c1CNC1CCN(C2CC2)CC1`, the cytotoxicity at 10 µM was 5.6%.

As for `c1cc(CNCC2CNc3ccnn3C2)cc(OC2CCCCC2)n1` (stereo unspecified), the cytotoxicity at 10 µM was -8.78%.

For `O=C(c1ccccc1F)N1CCN(CCCn2cncn2)CC1`, the cytotoxicity at 10 µM is 2.99%.

On to `CC(=O)N1CCC(NC(=O)c2ccccc2-n2cnnn2)CC1`, for which the cytotoxicity at 10 µM is 6.87%.

In the case of `Cc1ccc(C(=O)NCc2ccccc2S(=O)(=O)N(C)CCO)cc1F`, the cytotoxicity at 10 µM is -3.04%.

`O=C(NCc1cccc(F)c1F)c1cc(CN2CCCC(O)C2)on1` (stereo unspecified): the cytotoxicity at 10 µM is -45.9%.

For the compound `COCCN1CC(C(=O)NCc2cccnc2-n2cccn2)CC1=O` (stereo unspecified), the cytotoxicity at 10 µM amounted to 3.74%.

Consider `c1ccc(-c2nnc(CN3C[C@H]4CC[C@@H](C3)N(CC3CCC3)C4)o2)cc1`, for which the cytotoxicity at 10 µM is -8.51%.

Take `CS(=O)(=O)NCCc1cccc2cccnc12`: the cytotoxicity at 10 µM was found to be 18.3%.

Take `CN1CCOC(CNCc2ccc(OCc3ccccn3)cc2)C1` (stereo unspecified): the cytotoxicity at 10 µM is -13.4%.

Regarding `CCOc1ccc(CC(CNC(=O)c2ccc(C)s2)C(N)=O)cc1` (stereo unspecified), the cytotoxicity at 10 µM was -3.85%.

Turning to `O=C(C1CCOCC1)N1CCOCC(Cc2ncccn2)C1` (stereo unspecified), the cytotoxicity at 10 µM came out at 1.38%.

As for `CCc1nnc(CN2CCN(C(=O)c3ccccn3)CC2)o1`, the cytotoxicity at 10 µM was 3.49%.

For `CC(C)c1nnc2n1CCN(C(C(N)=O)c1ccc(F)cc1)C2` (stereo unspecified), the cytotoxicity at 10 µM came to 1.54%.

As to `CCC(Nc1nc(C(F)(F)F)nc2ccccc12)C(=O)O` (stereo unspecified), the cytotoxicity at 10 µM turned out to be 3.75%.

For the compound `CC(=O)Nn1ccc2c(nnc3c(-c4ccc(F)cc4)cnn32)c1=O`, the cytotoxicity at 10 µM is 1.36%.

As for `O=C1NCCN1C1CCN(c2ccnc(-c3ccccc3)n2)CC1`, the cytotoxicity at 10 µM was determined as 36.2%.

Consider `COCCCN1CC2(CCCCN2C(C)=O)CC1=O` (stereo unspecified), for which the cytotoxicity at 10 µM came out at 16.3%.

As for `Cn1ncnc1NCc1ccc(F)cc1`, the cytotoxicity at 10 µM worked out at 0.361%.

In the case of `Cc1csc2ncnc(N3CCC(Cn4cc(C(C)(C)N)nn4)CC3)c12`, the cytotoxicity at 10 µM came out at 25.5%.

Take `Cc1cc(C)n(C2CN(Cc3noc(C4CC4)n3)C2)n1`: the cytotoxicity at 10 µM is 0.738%.

Consider `Cn1ccnc1CN1CCC2(CC1)CN(c1ccccc1)C(=O)CO2`, for which the cytotoxicity at 10 µM was -0.414%.

Consider `O=C(CCN1C(=O)CCC1=O)Nc1ccc(Cl)cc1`, for which the cytotoxicity at 10 µM is -2.79%.

For the compound `CCCN1CCCn2c(nc(CNC(=O)c3ccsc3)cc2=O)C1`, the cytotoxicity at 10 µM is 6.89%.

For the compound `COc1cccc(S(=O)(=O)CCN2CCCC2c2ccc[nH]2)c1` (stereo unspecified), the cytotoxicity at 10 µM is -3.89%.

For `Cn1cnc(S(=O)(=O)NCC2(O)CCc3ccccc3C2)c1` (stereo unspecified), the cytotoxicity at 10 µM is -4.2%.

Regarding `COCC(=O)N1CC[C@H]2OCC[C@@]2(c2nc(C)no2)C1`, the cytotoxicity at 10 µM is -0.461%.

As for `N#CC(NC(=O)CCC(=O)NC1CCCC1)c1ccc(F)cc1F` (stereo unspecified), the cytotoxicity at 10 µM was 6.75%.

Consider `CN1CCC2(C=C(C(=O)N3CCCC3)c3ccccc32)CC1`, for which the cytotoxicity at 10 µM was 1.97%.

With `COCC(C)(O)CNC(=O)COc1ccccc1OC` (stereo unspecified), the cytotoxicity at 10 µM was -12.2%.

Consider `CC(C)CN1CCC2(CCCNC2)C1=O` (stereo unspecified), for which the cytotoxicity at 10 µM was -0.184%.

In the case of `COCCN1CC[C@@H](OC)[C@@H]1Cc1ccccc1`, the cytotoxicity at 10 µM stood at 4.9%.

On to `CN1CCCc2sc(C(=O)NCc3cccnc3)nc21`, for which the cytotoxicity at 10 µM came out at 14.9%.

Consider `CCc1nc2n(n1)CC(NCc1nc(C)ccc1O)CC2` (stereo unspecified), for which the cytotoxicity at 10 µM is -9.96%.

In the case of `O=C(COc1coc(CN2CCCCCC2)cc1=O)c1ccccc1`, the cytotoxicity at 10 µM worked out at 4.21%.

Regarding `CCOc1ccc(S(=O)(=O)NC(=O)c2c(C)noc2C(C)C)cc1`, the cytotoxicity at 10 µM is -3.08%.

For the compound `CCC(NC1CCN(C(=O)c2ccccc2)CC1)c1cccs1` (stereo unspecified), the cytotoxicity at 10 µM was -2.62%.

Consider `CN(C)C1CCN(c2cc(-c3ccccc3)nc3ccnn23)C1` (stereo unspecified), for which the cytotoxicity at 10 µM is -53.5%.

On to `O=C(Nc1ccccc1)N1CCn2c(nnc2C2CCNCC2)C1`, for which the cytotoxicity at 10 µM is -3.84%.
